Read-outs that look alike come from different tables or passages of the source.
Key:
[1] = tested on: 47 KDa protein in U937 cell membranes; format: binding; conditions: for Ki: read-out: Ki (95% Confidence Intervals), inhibition of 20-125I-14,15-EE8ZE-APSA photolabeling, U937 membranes, one-site competitive binding model
[2] = tested on: EET binding site/receptor on U937 cell membranes; conditions: cited from earlier work
bovine coronary arteries [3] = conditions: cited from earlier work
bovine coronary arteries [4] = conditions: for EC50: read-out: EC50, relaxation of bovine coronary artery rings, rings pre-constricted with U46619 (20 nM)
Outline: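 Left anterior descending bovine coronary artery rings, preconstricted with U46619 (20 nM). Relaxation expressed as %, with basal tension taken as 100% relaxation. Mean ± SEM, n=6–7.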

[5] = tested on: 79 orphan GPCRs overexpressed in HEK293T cells; assay: Photolabeling of GPCRs overexpressed in HEK293T cells; format: binding; conditions: 1 nM photoprobe; 79 GPCRs of Table 2
Outline: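 HEK293T transiently transfected in 96-well format with N-terminal FLAG-tagged GPCRs (pMEX vector); expression confirmed by anti-FLAG flow cytometry. Lysed 30 min on ice (Tris pH 7.4, NaCl, NP-40, deoxycholate, protease inhibitors), sonicated. Lysates with 1 nM 125I photoprobe at 4°C, UV 15 min, SDS-PAGE, autoradiography. Vector-transfected HEK293T as blank; lysate from an equal number of U937 cells as positive control.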

[6] = U937 cell (mixed) membranes, 1 nM photoprobe

Question: For `CCCCCC=CCC=CCC(O)C(O)CC=CCCCC(=O)O` (stereo not drawn) [8,9-DHET, 8,9-dihydroxyeicosatrienoic acid], which “Inhibition of photolabeling of the 47 KDa protein, in words” value (“Inhibition of photolabeling … in words” below) [1, 6] is on record?
Answer: not inhibited

Question: What about the “Effect on 20-125I-14,15-EE5ZE binding, in words” value [2] of the same compound?
Answer: not to displace

Question: Which “Inhibition of photolabeling … in words” value [1, 6] does the source give for `CCCCC/C=C\C[C@H]1O[C@H]1C/C=C\C/C=C\CCCC(=O)O` [11,12-EET] here?
Answer: inhibited

Question: And the Ki [1]?
Answer: 0.0112 µM

Question: With `CCCCCC1OC1CCCCCCC/C=C\CCCC(=O)O` (stereo not drawn) [14,15-EE5ZE, 14,15-cis-epoxy-eicosa-5(Z)-enoic acid] as the compound, how does the Ki [1] read?
Answer: 1.1 µM

Question: Which results are given for `C#CCOc1ccccc1CCCCCC(=O)NS(C)(=O)=O` [MS-PPOH]?
Answer: Inhibition of photolabeling of the 47 KDa protein, in words [1, 6]: partially inhibited; Ki ([2]; read-out: Ki, inhibition of 20-125I-14,15-EE5ZE binding): 1.56 µM; Effect on 14,15-EET-induced relaxations of bovine coronary arteries, in words (bovine coronary arteries [3]): blocked

Question: Which “Inhibition of photolabeling … in words” value [1, 6] does the source give for `CCCCC/C=C\C/C=C\C/C=C\C=C\C(=O)CCCC(=O)O` [5-oxo-eicosatetraenoic acid] here?
Answer: not inhibited

Question: For `Clc1ccc(COC(Cn2ccnc2)c2ccc(Cl)cc2Cl)c(Cl)c1` (stereo not drawn) [miconazole], which “Inhibition of photolabeling … in words” value [1, 6] is on record?
Answer: inhibited

Question: And the “Inhibition of photolabeling … in words” value ([1]; U937 cell (mixed) membranes, 1 nM photoprobe, listed as Miconazole)?
Answer: completely blocked

Question: What about the “Effect on 14,15-EET-induced relaxations of bovine coronary arteries, in words” value (bovine coronary arteries [3]) of the same compound?
Answer: blocked

Question: With `CCCCCC1SC1C/C=C\C/C=C\C/C=C\CCCC(=O)O` (stereo not drawn) [14,15-Thiirane] as the compound, how does the “Inhibition of photolabeling … in words” value [1, 6] read?
Answer: did not alter

Question: And the “Inhibition of photolabeling … in words” value ([1]; U937 cell (mixed) membranes, 1 nM photoprobe, listed as thiirane analog of 14,15-EET)?
Answer: not inhibited

Question: What about the Ki [1] of the same compound?
Answer: > 10 µM

Question: Which results are given for `[N-]=[N+]=Nc1cccc(S(=O)(=O)NC(=O)CCCCCC/C=C\CCCCC2OC2CCCCCI)c1` (stereo not drawn) [20-I-14,15-EE8ZE-APSA, 20-iodo-14,15-epoxyeicosa-8Z-enoyl-3-azidophenylsulfonamide]?
Answer: ED50 for relaxation of preconstricted bovine coronary arteries, in words (bovine coronary arteries [4]; compared with 14,15-EET): comparable to 14,15-EET; EC50 (bovine coronary arteries [4]): ~2 µM

Question: With `C=CCN1CC[C@]23c4c5ccc(O)c4O[C@H]2C(=O)CC[C@@]3(O)[C@H]1C5` [naloxone] as the compound, how does the “Inhibition of photolabeling … in words” value [1, 6] read?
Answer: not inhibited

Question: Which results are given for `CCCCCC1OC1CC=CCC=CCC=CCCCC(=O)O` (stereo not drawn) [14,15-EET, 14,15-epoxyeicosatrienoic acid]?
Answer: EC50 (bovine coronary arteries [4]): ~2 µM; Inhibition of photolabeling of the 47 KDa protein, in words [1, 6]: inhibited; Inhibition of photolabeling of the 47 KDa protein, in words ([1]; U937 plasma membranes): inhibited; Ki [1]: 0.00828 µM

Question: With `CCCCC/C=C\C/C=C\CC1OC1C/C=C\CCCC(=O)O` (stereo not drawn) [8,9-EET] as the compound, how does the Ki [1] read?
Answer: 0.444 µM

Question: With `CC(=O)N1CCN(c2ccc(OCC3COC(Cn4ccnc4)(c4ccc(Cl)cc4Cl)O3)cc2)CC1` (stereo not drawn) [ketoconazole] as the compound, how does the “Inhibition of photolabeling … in words” value [1, 6] read?
Answer: partially inhibited

Question: What about the “Inhibition of 20-125I-14,15-EE5ZE binding” value ([2]; 50 μM) of the same compound?
Answer: 50%

Question: With `CCCCC[C@H](O)/C=C/[C@@H]1[C@@H](C/C=C\CCCC(=O)O)[C@H]2CO[C@@H]1C2` [U46619, 9-11-dideoxy-11α,9a-epoxymethano-prostaglandin F2α] as the compound, how does the “Inhibition of photolabeling … in words” value [1, 6] read?
Answer: not inhibited

Question: Which “Effect on 20-125I-14,15-EE5ZE binding, in words” value [2] does the source give for `Nc1ccc(S(=O)(=O)Nc2ccnn2-c2ccccc2)cc1` [sulfaphenazole] here?
Answer: did not alter

Question: For `CCCC(C(=O)OCCN(CC)CC)(c1ccccc1)c1ccccc1` [proadifen], which “Effect on 20-125I-14,15-EE5ZE binding, in words” value [2] is on record?
Answer: did not alter

Question: And the “Effect on 14,15-EET-induced relaxations of bovine coronary arteries, in words” value (bovine coronary arteries [3])?
Answer: did not alter

Question: For `[N-]=[N+]=Nc1cccc(S(=O)(=O)NC(=O)CCCCCC/C=C\CCCCC2OC2CCCCC[125I])c1` (stereo not drawn) [20-^125I-14,15-EE8ZE-APSA], which “Photolabeling of lysates of GPCR expressing HEK293T cells, in words” value [5] is on record?
Answer: No radiolabeled bands
